Compound activity (PubChem BioAssay)
proCasp3 act – procaspase-3 (human) activation | 0.11% of 330,000 active | activation, % at 8.5 µM | P42574 | recombinant procaspase-3 D3A, Ac-DEVD-pNA absorbance 405 nm;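 active = activation above the mean of all tested compounds plus 3 SD, cut at about 21% in these data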;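 note: 0% = DMSO alone and 100% = DMSO wells spiked with extra 5 µM PC-3 D3A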
Target sequence (P42574 whole entry D9A/D28A/D175A): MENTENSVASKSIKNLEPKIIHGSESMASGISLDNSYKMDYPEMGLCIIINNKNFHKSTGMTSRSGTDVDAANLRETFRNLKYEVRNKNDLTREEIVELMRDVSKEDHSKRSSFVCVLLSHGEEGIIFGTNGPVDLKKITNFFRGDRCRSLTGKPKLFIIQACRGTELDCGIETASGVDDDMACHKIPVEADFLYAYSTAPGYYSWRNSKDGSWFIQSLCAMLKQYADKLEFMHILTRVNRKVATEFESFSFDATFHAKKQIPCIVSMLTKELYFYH
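Test system: Procaspase-3 D3A mutant, all three cleavage aspartates alanine | Dosing: Single dose, 8.5 µM nominal compound, 0.8% DMSO | Schedule: 1 h preincubation, 2 h reaction | Technique: 405 nm absorbance of p-nitroaniline, reads at 0 and 120 min | Repeats: One well per compound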
proCasp7 act – activates human procaspase-7, counter-screen for procaspase-3 activators. activation, % at 8.5 µM. P55210. AID 463210. recombinant procaspase-7, Ac-DEVD-pNA absorbance 405 nm; D23A/D198A/D206A triple mutant, cannot self-cleave; scale: DMSO 0, 5 µM enzyme 100. 0.093% of 330,000 active;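 active = percent activation above the screen-wide mean plus 3 SD, cut at about 25% in these data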
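System: Procaspase-7 triple mutant (PC-7 D3A); measure: % activation from two-timepoint absorbance difference, scaled to controls; times: 1 h compound preincubation, 2 h substrate cleavage, 25 °C; also added: Ac-DEVD-pNA substrate, 400 µM as added; measured by: Epi-absorbance of released pNA at 405 nm, two timepoints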
MsrA inh – inhibitors of bovine MsrA. purified bovine MsrA, absorbance read-out. inhibition, % at 15.5 µM. 0.75% of 360,000 active;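 note: 0% = vehicle wells with enzyme and 100% = reference inhibitor wells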
MsrA act – activators of bovine methionine sulfoxide reductase A; purified bovine MsrA, absorbance read-out; activation, % at 10.6 µM; 0.3% of 360,000 active; AID 602163; in the data active = activation above about 7.5%;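 note: 0% = vehicle and 100% = reference activator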
PC3 dual counter – activates human procaspase-3, dual activator counter-screen. shares compounds with proCasp7 act. recombinant PC-3 D3A, Ac-DEVD-pNA absorbance 405 nm; aspartates 9, 28, 175 changed to alanine; 100% = enzyme control. activation, % at 8.5 µM. 290 tested, under 10 active;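 active = mean percent activation across triplicates above a set limit taken from the earlier primary procaspase-3 screen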;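 note: 0% = DMSO wells and 100% = DMSO wells with 5 µM added PC-3 D3A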
PC7 dual conf – confirmation of dual procaspase activators: human procaspase-7 activation. 290 tested, under 10 active. activation, % at 8.5 µM. shares compounds with proCasp7 act. recombinant procaspase-7, Ac-DEVD-pNA absorbance 405 nm; D23A/D198A/D206A mutant that cannot self-cleave;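 active = mean activation above a set limit carried over from the earlier primary screen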;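 note: 0% = DMSO only and 100% = DMSO with added 5 µM PC-7 enzyme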
MsrA activ conf – confirmation of bovine methionine sulfoxide reductase A activators; shares compounds with MsrA act; purified bovine MsrA, absorbance read-out; activation, % at 10.6 µM; 12% of 1,000 active; AID 602270; in the data active = activation above about 4%;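 note: enzyme coupled to thioredoxin and thioredoxin reductase with NADPH; 0% = vehicle wells and 100% = reference activator wells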
MsrA conf – bovine MsrA inhibition, confirmed; shares compounds with MsrA inh; purified bovine MsrA, absorbance read-out; inhibition, % at 15.5 µM; 41% of 2,300 active; AID 651822;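 note: coupled to thioredoxin reductase with NADPH and selenocystamine and DMSO as substrate; 0% = vehicle only and 100% = full effect of reference inhibitor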
Active calls of the source: *; . = not tested or not shown. An excerpt weighted towards active compounds, which were near 1.2% of everything screened. Cut-off read from the data, not from the text of the source, unless noted: active = inhibition above about 4.5%; inactive = the rest.

SMILES	proCasp3 act	proCasp7 act	MsrA inh	MsrA act	MsrA activ conf	others
c1ccc2[nH]c(CCNC3CCCCC3)nc2c1	10	2	0	7.8*	-1
c1ccc2c(CCNC3CCCCC3)c[nH]c2c1	-11	-8	0	-3	.
O=C(O)CCl	.	.	0	.	.
CCOC(=O)[C@]12Cc3cc(Cl)ccc3[C@H]1N(C1CCCCC1)C(=O)c1cc(OC)ccc12	.	.	2	-2	.
CCn1nc(-c2ccccc2)nc2c(=O)n(C)c(=O)nc1-2	-6	-18	.	37*	.
C[n+]1c2ccccc2nc2ccc(NCCO)cc21	2	-8	0	59*	51*
CCOC(=O)c1c(N)n(CCCOC(=O)c2ccco2)c2nc3ccccc3nc12	-3	0	1	11*	1
COc1ccc(-c2cc(-c3ccccc3)[n+](C)c(-c3ccccc3)c2)cc1	0	2	4.8*	-4	.
O=C(NN=Cc1ccc(N(CCCl)CCCl)cc1)c1cccc([N+](=O)[O-])c1	.	.	1	-4	.
CNc1ccc2nc3ccccc3[n+](C)c2c1	-9	-14	-1	92*	74*
N#CCCC#N	.	.	0	.	.
O=C1C(=O)c2cccc3cccc1c23	1	4	1	0	.
CC[C@]12CCN(CC3(O)CC3)C(Cc3ccc(O)cc31)C2(C)C	.	.	-1	.	.
CN1C[C@H](O)[C@H]2C[C@@H]1c1ccccc1O2	.	.	2	.	.
O=C(NCCN1CCC2(CC1)C(=O)NCN2c1ccccc1)c1ccc2ccccc2c1	.	.	0	.	.
C[C@]12CC[C@@H](O)C[C@@H]1CC[C@@H]1[C@@H]2CC[C@]2(C)C(=O)[C@H](O)C[C@@H]12	.	.	.	19*	-1
Cc1nc2c(=O)n(C)c(=O)nc-2n(C)n1	-9	-2	0	18*	13*
CN1C2CCC1C(C(=O)Oc1ccccc1)C(c1ccc(Cl)cc1)C2 (stereo not drawn)	.	.	-1	.	.
COC(=O)C1=C(c2ccc(OC(F)(F)F)cc2)C[C@@H]2CC[C@H]1N2C(=O)NCc1ccco1	.	.	0	.	.
N#CCCn1cc(C(=O)Nc2ccccc2Br)c(-c2ccc([N+](=O)[O-])cc2)n1	7	6	47*	3	.	MsrA conf=0
CC(C)c1cccc(C(C)C)c1OCCn1ccnc1	2	15	0	14*	-2
Cc1cc(N2CCNC[C@H]2C)ccc1N1CC[C@H](O)C1	.	.	0	.	.
COc1cccc(NC2=NCCS2)c1	.	.	1	.	.
O=C(NN=Cc1ccc(N(CCCl)CCCl)cc1)c1cccnc1	.	.	5.2*	-6	.	MsrA conf=4
O=c1c2ccccc2[se]n1-c1ccccc1	-35	-35	0	20*	.
SMILES	proCasp3 act	proCasp7 act	MsrA inh	MsrA act	MsrA activ conf	others
c1ccc(Cn2ccnc2)cc1	8	1	-1	-2	.
Cc1ccc(-n2c(O)c(/C=N/N3CCCCC3c3cccnc3)c(=O)[nH]c2=S)cc1 (stereo not drawn)	-11	-5	4.5*	-15	.
O=c1c2ccccc2nc(-c2ccccc2)n1-c1ccccc1	-6	-2	-1	-3	.
O=S(=O)(c1ccc(Cl)cc1)N1Cc2ccc(Br)cc2-n2nncc2C1	.	.	1	.	.
CC(C)CNC(=O)c1c(N)n(Cc2ccc3c(c2)OCO3)c2nc3ccccc3nc12	-5	71*	1	-3	.	PC3 dual counter=-29;PC7 dual conf=-34
C=C1C(=O)[C@@]23C[C@H]4[C@@H]5[C@@]6(C)CCC[C@@]57[C@@H]2[C@@H](O)[C@@H]1C[C@H]3[C@H]7N4C6	2	2	0	26*	17*
O=C(O)c1cccc(NC(=O)N2C[C@H]3C[C@@H](C2)c2cccc(=O)n2C3)c1	4	0	-1	8.9*	-3
O=C1C(=O)c2ccccc2-c2ccccc21	-2	-9	0	49*	.
CC(C)c1ccc(-n2c(O)c(C=NC(CCS(C)=O)C(=O)O)c(=O)[nH]c2=S)cc1 (stereo not drawn)	-12	-25	5.1*	-4	.	MsrA conf=4
